# From ChEMBL document CHEMBL1121825, “A potent, new, sedative--hypnotic agent: 5,7-dihydro-5,5,7,7-tetramethyl-3-(3-nitrophenyl)furo[3,4-e]-as-triazine 4-oxide” (J Med Chem, 1981)
# Columns and labels:
# Mus musculus [1] = experiment: Tested for ability to reinduce anesthesia in mice when administered intraperitoneally as a measure of in vivo sedative-hypnotic activity; D represents Toxic; format: functional, organism-based
# Outline: (§1)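 Male Royal Hart mice (20–25 g) were anesthetized with hexobarbital 70.0 mg/kg iv. While they were regaining the righting reflex, compound was given ip. Reinduction was scored as loss of righting reflex for 10 min. ED50 (mg/kg) is the dose reinducing anesthesia in 50% of mice, estimated by probit analysis (Miller–Tainter).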
# Mus musculus [2] = experiment: Ability to reinduce anesthesia in mice as a measure of in vivo sedative-hypnotic activity; format: functional; outline: as §1
# Mus musculus [3] = experiment: Compound was tested for mortality in mice when administered intraperitoneally; format: functional; conditions: ip
# Outline: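 Male Royal Hart mice (20–25 g), groups of five, dosed ip 1 h before SaH 41-178 (50.0 mg/kg ip) to evoke seizures. ED50 is the dose preventing death in 50% of animals, estimated by probit analysis. At least 20 animals per drug.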
# Mus musculus [4] = experiment: Compound was tested for mortality in mice when administered perorally; format: functional; conditions: po
# Outline: (§2)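 Groups of five male Royal Hart mice (20–25 g) received test drug ip or orally 1 h before seizure induction with SaH 41-178 (50.0 mg/kg ip). ED50 is the dose preventing tonic convulsions or death in 50% of animals, by probit analysis.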
# Mus musculus [5] = experiment: Ataxia effect in mice was tested when the compound was administered perorally; format: functional; conditions: po
# Outline: (§3)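 Male Royal Hart mice (20–25 g) were dosed orally and scored in a modified Irwin behavioural observation screen. ED50 values (mg/kg) were estimated by probit analysis after Miller and Tainter, with at least 20 animals per drug. Values were reported as ED50 ± SE, or as the evaluation at the highest nontoxic dose used.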
# Mus musculus [6] = experiment: Ataxia effect in mice was tested when the compound was administered intraperitoneally; format: functional; conditions: ip
# Outline: (§4)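 Modified Irwin observational screen in male Royal Hart mice (20–25 g). ED50 (mg/kg) by probit analysis; at least 20 animals per drug.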
# Mus musculus [7] = experiment: Compound was tested for reinduction of anesthesia in mice when administered intraperitoneally; format: functional; conditions: ip
# Outline: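 Male Royal Hart mice (20–25 g) anaesthetised with hexobarbital (70.0 mg/kg iv) were given drug ip as they regained the righting reflex (modified Winter method). ED50 is the dose producing loss of righting reflex for 10 min in 50% of mice, by probit analysis.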
# Mus musculus [8] = experiment: Compound was tested for rotarod motor coordination in mice when administered intraperitoneally; format: functional; conditions: ip
# Outline: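 Male Royal Hart mice (20–25 g), groups of five, were trained to ride a corrugated-paper-covered rod turning at 15 rpm for 60–90 s. They were retested 30 and 60 min after ip drug or saline. Percent change in rotarod time was taken against controls. ED50 is the dose cutting rotarod time by 50%, estimated by probit analysis. At least 20 animals per drug.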
# Mus musculus [9] = experiment: Compound was tested for rotarod motor coordination in mice when administered perorally; format: functional; conditions: po
# Outline: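 Modified Dunham–Miya rotarod test. Groups of five male Royal Hart mice (20–25 g) were trained on a 15 rpm corrugated rod for 60–90 s, then retested 30 and 60 min after drug or saline (ip or oral). Percent change in riding time versus controls; ED50 is the dose giving a 50% decrease, by probit analysis.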
# Mus musculus [10] = experiment: Docility effect in mice was tested when the compound was administered ip; format: functional; outline: as §4
# Mus musculus [11] = experiment: Docility effect in mice was tested when the compound was administered perorally; format: functional; conditions: po
# Outline: (§5)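 Oral dosing of male Royal Hart mice (20–25 g), scored by a modified Irwin behavioural screen. ED50 (mg/kg) estimated by probit analysis; at least 20 animals per drug.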
# Mus musculus [12] = experiment: Compound was tested for tonic convulsions when administered intraperitoneally; format: functional; conditions: ip; outline: as §2
# Mus musculus [13] = experiment: Righting reflex effect in mice was tested when the compound was administered intraperitoneally; format: functional; conditions: ip; outline: as §4
# Mus musculus [14] = experiment: Righting reflex effect in mice was tested when the compound was administered perorally; format: functional; conditions: po; outline: as §3
# Mus musculus [15] = experiment: Hypomotility effect in mice was tested when the compound was administered intraperitoneally; format: functional; conditions: ip; outline: as §4
# Mus musculus [16] = experiment: Hypomotility effect in mice was tested when the compound was administered perorally; format: functional; conditions: po
# Outline: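 Modified Irwin behavioral observation in male Royal Hart mice (20–25 g), observed for 2 h after dosing. ED50 (mg/kg) estimated by probit analysis per Miller and Tainter. At least 20 animals per drug.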
# Mus musculus [17] = experiment: Prehensile effect in mice was tested when the compound was administered intraperitoneally; format: functional; conditions: ip; outline: as §4
# Mus musculus [18] = experiment: Prehensile effect in mice was tested when the compound was administered perorally; format: functional; conditions: po; outline: as §5
# [19] = Acute toxicity in mice after 2 hours when administered intraperitoneally; format: organism-based; conditions: mouse, in vivo, ip
# Outline: (§6)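 Male Royal Hart mice (20–25 g) dosed intraperitoneally or orally; deaths scored at 2 h and 72 h. LD50 (mg/kg) estimated by probit analysis (Miller–Tainter), with at least 20 animals per drug.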
# [20] = Acute toxicity in mice after 2 hours when administered perorally; format: organism-based; conditions: mouse, in vivo, po; outline: as §6
# [21] = Acute toxicity in mice after 72 hours when administered intraperitoneally; format: organism-based; conditions: mouse, in vivo, ip; outline: as §6
# [22] = Acute toxicity in mice after 72 hours when administered perorally; format: organism-based; conditions: mouse, in vivo, po; outline: as §6
# Rattus norvegicus [23] = experiment: Hypomotility effect in rats was tested when the compound was administered perorally; format: functional; conditions: po
# Outline: (§7)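 Modified Irwin behavioural observation in male Wistar rats (130–160 g). ED50 (mg/kg) obtained by probit analysis; minimum 20 animals per drug.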
# Rattus norvegicus [24] = experiment: Ataxia effect in rats was tested when the compound was administered perorally; format: functional; conditions: po; outline: as §7
# Rattus norvegicus [25] = experiment: Righting reflex effect in rats was tested when the compound was administered perorally; format: functional; conditions: po; outline: as §7
# [26] = Acute toxicity in rats after 2 hours when administered perorally; format: organism-based; conditions: rat, in vivo, po
# Outline: (§8)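 Male Wistar rats (130–160 g) dosed orally; lethality read at 2 h and 72 h. LD50 (mg/kg) derived by probit analysis (Miller–Tainter), using a minimum of 20 animals per drug.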
# Mus musculus [27] = experiment: Compound was tested for tonic convulsions when administered perorally; format: functional; conditions: po; outline: as §2
# [28] = Acute toxicity in rats after 72 hours when administered perorally; format: organism-based; conditions: rat, in vivo, po; outline: as §8
structure (smiles),measurement,setting,value
CCCc1nnc(-c2ccccn2)nc1C,ED50,Mus musculus [1],Toxic
CC1(C)OC(C)(C)c2c1nnc(-c1cc([N+](=O)[O-])cc([N+](=O)[O-])c1)[n+]2[O-],ED50,Mus musculus [2],500 mg/kg
CC1(C)OC(C)(C)c2nc(-c3ccccn3)nnc21,ED50,Mus musculus [2],21 mg/kg
CC1(C)OC(C)(c2ccccc2)c2nnc(-c3cccc([N+](=O)[O-])c3)nc21 (stereo not given),ED50,Mus musculus [2],800 mg/kg
CC1(C)OC(C)(C)c2c1nnc(-c1cccc(Cl)c1)[n+]2[O-],ED50,Mus musculus [2],500 mg/kg
Cc1ccccc1-n1c(C)nc2ccccc2c1=O [METHAQUALONE],ED50,Mus musculus [3],25 mg/kg
same,ED50,Mus musculus [4],45 mg/kg
same,ED50,Mus musculus [5],23 mg/kg
same,ED50,Mus musculus [6],29 mg/kg
same,ED50,Mus musculus [7],19 mg/kg
same,ED50,Mus musculus [8],25 mg/kg
same,ED50,Mus musculus [9],36 mg/kg
same,ED50,Mus musculus [10],31 mg/kg
same,ED50,Mus musculus [11],20 mg/kg
same,ED50,Mus musculus [2],20 mg/kg
same,ED50,Mus musculus [12],25 mg/kg
same,ED50,Mus musculus [13],34 mg/kg
same,ED50,Mus musculus [14],23 mg/kg
same,ED50,Mus musculus [15],34 mg/kg
same,ED50,Mus musculus [16],25 mg/kg
same,ED50,Mus musculus [17],37 mg/kg
same,ED50,Mus musculus [18],30 mg/kg
same,LD50 at 2 h,[19],565 mg/kg
same,LD50 at 2 h,[20],> 400 mg/kg
same,LD50 at 72 h,[21],470 mg/kg
same,LD50 at 72 h,[22],> 400 mg/kg
same,ED50,Rattus norvegicus [23],44 mg/kg
same,ED50,Rattus norvegicus [24],23 mg/kg
same,ED50,Rattus norvegicus [25],52 mg/kg
same,LD50 at 2 h,[26],> 800 mg/kg
same,ED50,Mus musculus [27],39 mg/kg
same,LD50 at 72 h,[28],185 mg/kg
CC1(C)C=CC(C)(C)c2nc(-c3cccc(S(N)(=O)=O)c3)nnc21,ED50,Mus musculus [2],1000 mg/kg
CC1(C)OC(C)(C)c2nc(-c3ccc4ccccc4n3)nnc21,ED50,Mus musculus [2],168 mg/kg
CC1(C)OC(C)(C)c2c1nnc(-c1ccc(F)cc1)[n+]2[O-],ED50,Mus musculus [2],500 mg/kg
